Assay results taken from ChEMBL document CHEMBL1944633, “A new generation of radiofluorinated pyrimidine-2,4,6-triones as MMP-targeted radiotracers for positron emission tomography” (J Med Chem, 2012).

Experiments:
[1] = Octanol-water partition coefficient, log D of the compound at pH 7.4 by gamma counter; assay type: physicochemical
Method in brief: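 About 20 kBq radioligand shaken 1 min at room temperature in equal volumes (0.5 mL) of PBS pH 7.4 and 1-octanol. Phases separated by centrifugation (3000 rpm, 2 min). Three 100 μL samples per layer gamma-counted. log D7.4 = log(cpm octanol/cpm PBS). Two independent experiments in triplicate, mean ± standard deviation.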

Neutrophil collagenase = Neutrophil collagenase (Homo sapiens, UniProt P22894); experiment: Inhibition of MMP8 using (7-methoxycoumarin-4-yl)acetyl-Pro-Leu-Gly-Leu-(3-(2,4-dinitrophenyl)-L-2,3-diaminopropionyl)Ala-Arg-NH2 as substrate preincubated for 30 mins measured after 10 mins by fluorescence analysis
Neutrophil collagenase, sequence (P22894 whole entry): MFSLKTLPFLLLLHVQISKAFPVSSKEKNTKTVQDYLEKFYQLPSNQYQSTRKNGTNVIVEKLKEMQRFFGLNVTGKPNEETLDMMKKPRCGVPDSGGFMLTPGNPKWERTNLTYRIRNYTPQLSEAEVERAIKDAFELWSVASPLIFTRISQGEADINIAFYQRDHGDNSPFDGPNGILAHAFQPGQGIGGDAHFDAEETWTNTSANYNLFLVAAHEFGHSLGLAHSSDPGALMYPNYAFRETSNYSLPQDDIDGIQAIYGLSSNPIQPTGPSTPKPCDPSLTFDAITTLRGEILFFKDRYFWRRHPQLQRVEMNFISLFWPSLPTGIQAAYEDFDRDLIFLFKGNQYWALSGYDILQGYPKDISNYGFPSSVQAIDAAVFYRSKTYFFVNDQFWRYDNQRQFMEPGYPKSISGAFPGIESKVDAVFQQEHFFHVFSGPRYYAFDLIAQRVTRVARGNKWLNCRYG
Method in brief: (§1)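 Activated enzyme at 2 nM preincubated with inhibitor (10 pM to 1 mM) for 30 min at 37 °C in 50 mM Tris-HCl pH 7.5, 0.2 M NaCl, 5 mM CaCl2, 20 μM ZnSO4, 0.05% Brij 35. Fluorogenic peptide substrate added (10 μL of 50 μM stock to 90 μL mix). Fluorescence read at ex 330/em 390 nm. Rates taken from initial 10 min; IC50 by nonlinear regression of rate versus concentration.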

Collagenase 3 = Collagenase 3 (Homo sapiens, UniProt P45452); experiment: Inhibition of MMP13 using (7-methoxycoumarin-4-yl)acetyl-Pro-Leu-Gly-Leu-(3-(2,4-dinitrophenyl)-L-2,3-diaminopropionyl)Ala-Arg-NH2 as substrate preincubated for 30 mins measured after 10 mins by fluorescence analysis; method in brief: as §1
[2] = molecular target: Matrix metalloproteinase-9 (Homo sapiens, UniProt P14780); experiment: Inhibition of MMP9 using (7-methoxycoumarin-4-yl)acetyl-Pro-Leu-Gly-Leu-(3-(2,4-dinitrophenyl)-L-2,3-diaminopropionyl)Ala-Arg-NH2 as substrate preincubated for 30 mins measured after 10 mins by fluorescence analysis
Matrix metalloproteinase-9, sequence (P14780 whole entry): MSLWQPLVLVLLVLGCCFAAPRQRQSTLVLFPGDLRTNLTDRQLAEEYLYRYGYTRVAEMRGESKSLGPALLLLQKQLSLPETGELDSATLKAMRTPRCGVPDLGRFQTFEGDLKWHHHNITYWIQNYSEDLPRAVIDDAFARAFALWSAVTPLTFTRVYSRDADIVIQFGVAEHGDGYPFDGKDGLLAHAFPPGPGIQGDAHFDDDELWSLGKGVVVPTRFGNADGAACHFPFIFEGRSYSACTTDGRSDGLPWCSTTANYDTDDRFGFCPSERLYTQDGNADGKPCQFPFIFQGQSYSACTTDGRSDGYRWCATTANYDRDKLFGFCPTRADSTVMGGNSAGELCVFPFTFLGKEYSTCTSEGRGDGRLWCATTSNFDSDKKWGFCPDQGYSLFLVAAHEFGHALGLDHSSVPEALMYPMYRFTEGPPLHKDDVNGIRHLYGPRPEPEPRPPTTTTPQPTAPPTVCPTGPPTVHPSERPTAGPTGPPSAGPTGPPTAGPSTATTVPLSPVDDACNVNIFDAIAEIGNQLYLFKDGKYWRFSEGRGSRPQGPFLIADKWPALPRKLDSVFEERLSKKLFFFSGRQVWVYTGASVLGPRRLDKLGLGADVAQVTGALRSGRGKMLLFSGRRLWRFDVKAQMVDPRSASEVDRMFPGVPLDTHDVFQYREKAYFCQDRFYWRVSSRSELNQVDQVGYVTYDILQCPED
Method in brief: (§2)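 Activated enzyme at 2 nM preincubated with inhibitor (10 pM to 1 mM) for 30 min at 37 °C in 50 mM Tris-HCl pH 7.5, 0.2 M NaCl, 5 mM CaCl2, 20 μM ZnSO4, 0.05% Brij 35. Fluorogenic peptide substrate added (10 μL of 50 μM stock to 90 μL mix).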

[3] = molecular target: 72 kDa type IV collagenase (Homo sapiens, UniProt P08253); experiment: Inhibition of MMP2 using (7-methoxycoumarin-4-yl)acetyl-Pro-Leu-Gly-Leu-(3-(2,4-dinitrophenyl)-L-2,3-diaminopropionyl)Ala-Arg-NH2 as substrate preincubated for 30 mins measured after 10 mins by fluorescence analysis; method in brief: as §2
72 kDa type IV collagenase, sequence (P08253 whole entry): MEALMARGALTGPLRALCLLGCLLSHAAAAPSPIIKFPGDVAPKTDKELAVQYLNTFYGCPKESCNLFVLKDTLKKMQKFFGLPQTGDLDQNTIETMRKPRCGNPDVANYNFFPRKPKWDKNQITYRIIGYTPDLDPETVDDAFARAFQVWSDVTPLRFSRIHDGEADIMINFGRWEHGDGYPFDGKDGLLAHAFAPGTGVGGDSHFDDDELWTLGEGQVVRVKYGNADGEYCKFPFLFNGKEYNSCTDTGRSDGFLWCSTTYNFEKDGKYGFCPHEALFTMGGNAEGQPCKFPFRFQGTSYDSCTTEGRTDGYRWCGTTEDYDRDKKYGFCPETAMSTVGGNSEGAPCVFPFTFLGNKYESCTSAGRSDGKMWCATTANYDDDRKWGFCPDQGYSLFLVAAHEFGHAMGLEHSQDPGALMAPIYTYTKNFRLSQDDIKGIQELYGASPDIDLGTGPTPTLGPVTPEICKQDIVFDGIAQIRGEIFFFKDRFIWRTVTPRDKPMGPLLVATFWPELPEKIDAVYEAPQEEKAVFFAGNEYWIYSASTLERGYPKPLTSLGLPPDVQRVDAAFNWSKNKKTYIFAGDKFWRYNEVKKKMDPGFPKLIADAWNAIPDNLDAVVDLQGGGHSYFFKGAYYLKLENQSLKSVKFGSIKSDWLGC

[4] = Drug uptake in BALB/c mouse urinary bladder at 5 to 8 MBq measured after 60 mins by CT scanning; assay type: ADME, tissue-based; conditions: in vivo, 1 h
Method in brief: (§3)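 Balb/c mice (19–27 g) under isoflurane (1.5%/0.3 L/min) on a heating pad, tail-vein catheter. 5–8 MBq radiotracer in 100 μL with 150 μL saline flush, injected iv 30 s after scan start. Dynamic list-mode small-animal PET for 60 min, iterative resolution-recovery reconstruction. CT acquired afterwards (80 μm). CT-guided volumes of interest gave time–activity curves as %ID.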

[5] = Drug uptake in BALB/c mouse gallbladder at 5 to 8 MBq measured after 60 mins by CT scanning; assay type: ADME, Gall bladder; conditions: in vivo, 1 h; method in brief: as §3
Lung = experiment: Drug uptake in BALB/c mouse lung at 5 to 8 MBq measured after 60 mins by CT scanning; assay type: ADME; conditions: in vivo, 1 h; method in brief: as §3
[6] = Drug uptake in BALB/c mouse skeleton at 5 to 8 MBq measured after 60 mins by CT scanning; assay type: ADME; conditions: in vivo, 1 h; method in brief: as §3
Liver [7] = experiment: Drug uptake in BALB/c mouse liver at 5 to 8 MBq measured after 60 mins by CT scanning; assay type: ADME; conditions: in vivo, 1 h; method in brief: as §3
Liver [8] = experiment: Drug uptake in BALB/c mouse liver at 5 to 8 MBq measured after 90 to 120 mins post injection by CT scanning; assay type: ADME; conditions: in vivo
Kidney = experiment: Drug uptake in BALB/c mouse kidney at 5 to 8 MBq measured after 60 mins by CT scanning; assay type: ADME; conditions: in vivo, 1 h; method in brief: as §3
Heart = experiment: Drug uptake in BALB/c mouse heart at 5 to 8 MBq measured after 60 mins by CT scanning; assay type: ADME, tissue-based; conditions: in vivo, 1 h; method in brief: as §3
Brain = experiment: Drug uptake in BALB/c mouse brain at 5 to 8 MBq measured after 60 mins by CT scanning; assay type: ADME, tissue-based; conditions: in vivo, 1 h; method in brief: as §3
Intestine = experiment: Drug uptake in BALB/c mouse intestine at 5 to 8 MBq measured after 60 mins by CT scanning; assay type: ADME, tissue-based; conditions: in vivo, 1 h; method in brief: as §3
Serum = experiment: Stability of the compound in human serum at 5MBq measured up to 120 mins by HPLC analysis; assay type: ADME, cell-free; conditions: 2 h
Method in brief: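 PBS-formulated radioligand (20 μL, 5 MBq) added to 200 μL human serum at 37 °C. 20 μL aliquots taken at 10, 20, 30, 60, 90 and 120 min and quenched in methanol/CH2Cl2 (1:1, 100 μL). Samples centrifuged 2 min; organic layer analysed by radio-HPLC (10–90% CH3CN/water, 0.1% TFA gradient).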

Liver [9] = experiment: Drug uptake in BALB/c mouse liver at 5 to 8 MBq measured after 10 to 15 mins post injection by CT scanning; assay type: ADME; conditions: in vivo

With O=C1NC(=O)C(c2ccc(Oc3ccccc3)cc2)(N2CCN(CC[18F])CC2)C(=O)N1 the logD [1] was 2.15, the IC50 (Neutrophil collagenase) was 138 nM and the IC50 (Collagenase 3) was 645 nM.
With O=C1NC(=O)C(c2ccc(Oc3ccccc3)cc2)(N2CCN(c3cccc(F)n3)CC2)C(=O)N1 the IC50 [2] was 9 nM, the IC50 [3] was 203 nM and the IC50 (Neutrophil collagenase) was 129 nM. The IC50 (Collagenase 3) was 48 nM.
In the case of O=C1NC(=O)C(c2ccc(Oc3ccccc3)cc2)(N2CCN(CCOCCOCCOCCNC(=O)c3ccc(F)cc3)CC2)C(=O)N1, the IC50 [2] is reported as 4 nM, the IC50 [3] is reported as 5 nM and the IC50 (Neutrophil collagenase) is reported as 15 nM. It also gave an IC50 (Collagenase 3) of 16 nM.
O=C1NC(=O)C(NCc2cn(CCOCCOCCOCCF)nn2)(c2ccc(Oc3ccccc3)cc2)C(=O)N1 showed an IC50 [2] of 41 nM, an IC50 [3] of 64 nM and an IC50 (Neutrophil collagenase) of 48 nM. For the same molecule, the IC50 (Collagenase 3) was 87 nM.
For O=C1NC(=O)C(NCc2cn(CCOCCOCCOCCOc3cccnc3F)nn2)(c2ccc(Oc3ccccc3)cc2)C(=O)N1, the IC50 [2] was 10 nM, the IC50 [3] was 29 nM and the IC50 (Neutrophil collagenase) was 49 nM. For the same molecule, the IC50 (Collagenase 3) was 9 nM.
In the case of O=C1NC(=O)C(c2ccc(Oc3ccccc3)cc2)(N2CCN(CCOCCOCCOCCOCc3cn(CCF)nn3)CC2)C(=O)N1, the IC50 [2] is reported as 27 nM, the IC50 [3] is reported as 58 nM and the IC50 (Neutrophil collagenase) is reported as 58 nM. For the same molecule, the IC50 (Collagenase 3) was 51 nM.
With O=C1NC(=O)C(c2ccc(Oc3ccccc3)cc2)(N2CCN(CCOCCOCCOCCOCCOCCOCCOCCOCc3cn(CCF)nn3)CC2)C(=O)N1 the IC50 [2] was 74 nM, the IC50 [3] was 44 nM and the IC50 (Neutrophil collagenase) was 150 nM. It also gave an IC50 (Collagenase 3) of 94 nM.
O=C1NC(=O)C(c2ccc(Oc3ccccc3)cc2)(N2CCN(CCOCCOCCOCCOCc3cn(CCOCCOCCOCCOc4cccnc4F)nn3)CC2)C(=O)N1 gave an IC50 [2] of 56 nM, an IC50 [3] of 202 nM and an IC50 (Neutrophil collagenase) of 107 nM. The IC50 (Collagenase 3) was 605 nM.
O=C1NC(=O)C(c2ccc(Oc3ccccc3)cc2)(N2CCN(CCOCCOCCOCCn3cc(COC(=O)c4ccc(F)cc4)nn3)CC2)C(=O)N1 gave an IC50 [2] of 23 nM, an IC50 [3] of 22 nM and an IC50 (Neutrophil collagenase) of 27 nM. For the same molecule, the IC50 (Collagenase 3) was 7 nM.
O=C1NC(=O)C(c2ccc(Oc3ccccc3)cc2)(N2CCN(CCOCCOCCOCCn3cc(CNS(=O)(=O)c4ccc(F)cc4)nn3)CC2)C(=O)N1 showed an IC50 [2] of 20 nM, an IC50 [3] of 13 nM and an IC50 (Neutrophil collagenase) of 19 nM. It also gave an IC50 (Collagenase 3) of 23 nM.
Molecule CN(Cc1cn(CCOCCOCCOCCN2CCN(C3(c4ccc(Oc5ccccc5)cc4)C(=O)NC(=O)NC3=O)CC2)nn1)S(=O)(=O)c1ccc(F)cc1 has an IC50 [2] of 7 nM, an IC50 [3] of 12 nM and an IC50 (Neutrophil collagenase) of 15 nM. It also gave an IC50 (Collagenase 3) of 21 nM.
O=C1NC(=O)C(c2ccc(Oc3ccccc3)cc2)(N2CCN(CCOCCOCCOCCn3cc(CCCCOc4cccnc4F)nn3)CC2)C(=O)N1 showed an IC50 [2] of 60 nM, an IC50 [3] of 52 nM and an IC50 (Neutrophil collagenase) of 116 nM. The IC50 (Collagenase 3) was 40 nM.
For O=C1NC(=O)C(c2ccc(Oc3ccccc3)cc2)(N2CCN(CCOCCOCCOCCOCc3cn(CC[18F])nn3)CC2)C(=O)N1, the Drug uptake [4] was “Active”, the Drug uptake [5] was “Active” and the Drug uptake (Lung) was “Not Active”. For the same molecule, the Drug uptake [6] was “Active”, the Drug uptake (Liver [7]) was “Active” and the Drug uptake (Liver [8]) was “Active”. For the same molecule, the Drug uptake (Kidney) was “Active”, the Drug uptake (Heart) was “Not Active” and the Drug uptake (Brain) was “Not Active”. The Drug uptake (Intestine) was “Active”, the Stability (Serum) was “Stable” and the logD [1] was 0.78. The Drug uptake (Liver [9]) was “Active”.
O=C1NC(=O)C(c2ccc(-c3ccccc3)cc2)(N2CCN(c3ccc([N+](=O)[O-])cc3)CC2)C(=O)N1 gave an IC50 [2] of 7 nM, a logD [1] of 2.15 and an IC50 [3] of 23 nM.
